Data from ChEMBL document CHEMBL3596093, “Synthesis and antimicrobial evaluation of 5-aryl-1,2,4-triazole-3-thione derivatives containing a rhodanine moiety” (2015).
≈ marks a conversion by molar mass, not a printed value.

How the values were obtained:
Escherichia coli [1] = assay: Antibacterial activity against Escherichia coli KCTC 1924 after 24 hrs by two-fold serial dilution method; type: functional; settings: KCTC 1924, 24 h
Outline: (§1)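 Strains grown to mid-log phase in Mueller-Hinton broth, then diluted 1000-fold in the same broth to about 10^5 CFU/mL. Compounds were made up as DMSO stocks and two-fold serially diluted from a final top concentration of 64 µg/mL. Incubation was 37 °C for 24 h. Growth was read as absorbance at 630 nm on a microplate reader. MIC assays were run in triplicate.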

Streptococcus mutans = assay: Antibacterial activity against Streptococcus mutans 3065 after 24 hrs by two-fold serial dilution method; type: functional; settings: Streptococcus mutans, 3065, 24 h; outline: as §1
Staphylococcus aureus [2] = assay: Antibacterial activity against methicillin-resistant Staphylococcus aureus CCARM 3506 after 24 hrs by two-fold serial dilution method; type: functional; settings: CCARM 3506, 24 h
Outline: (§2)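 Broth microdilution MIC. Bacteria grown to mid-log phase in Mueller-Hinton broth, diluted 1000-fold, about 10^5 CFU/mL. Compounds from DMSO stocks, two-fold serial dilution from a final 64 µg/mL. Incubation at 37 °C for 24 h. Growth read as absorbance at 630 nm on a microplate reader. Run in triplicate.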

Staphylococcus aureus [3] = assay: Antibacterial activity against quinolone-resistant Staphylococcus aureus CCARM 3519 after 24 hrs by two-fold serial dilution method; type: functional; settings: CCARM 3519, 24 h; outline: as §2
Escherichia coli [4] = assay: Antibacterial activity against Escherichia coli CCARM 1356 after 24 hrs by two-fold serial dilution method; type: functional; settings: CCARM 1356, 24 h; outline: as §1
Staphylococcus aureus [5] = assay: Antibacterial activity against Staphylococcus aureus KCTC 209 after 24 hrs by two-fold serial dilution method; type: functional; settings: KCTC 209, 24 h; outline: as §1
Salmonella typhimurium = assay: Antibacterial activity against Salmonella typhimurium 2421 after 24 hrs by two-fold serial dilution method; type: functional, Salmonella enterica subsp. enterica serovar Typhimurium; settings: Salmonella enterica, 2421, 24 h; outline: as §1
Staphylococcus aureus [6] = assay: Antibacterial activity against Staphylococcus aureus KCTC 503 after 24 hrs by two-fold serial dilution method; type: functional; settings: KCTC 503, 24 h; outline: as §1
Pseudomonas aeruginosa [7] = assay: Antibacterial activity against Pseudomonas aeruginosa 2004 after 24 hrs by two-fold serial dilution method; type: functional; settings: Pseudomonas aeruginosa, 2004, 24 h; outline: as §1
Staphylococcus aureus [8] = assay: Antibacterial activity against quinolone-resistant Staphylococcus aureus CCARM 3505 after 24 hrs by two-fold serial dilution method; type: functional; settings: CCARM 3505, 24 h; outline: as §2
Staphylococcus aureus [9] = assay: Antibacterial activity against methicillin-resistant Staphylococcus aureus CCARM 3167 after 24 hrs by two-fold serial dilution method; type: functional; settings: CCARM 3167, 24 h; outline: as §2
Candida albicans = assay: Antifungal activity against Candida albicans 7535 after 24 hrs by two-fold serial dilution method; type: functional; settings: Candida albicans, 7535, 24 h
Staphylococcus aureus [10] = assay: Antibacterial activity against Staphylococcus aureus RN4220 after 24 hrs by two-fold serial dilution method; type: functional; settings: RN4220, 24 h; outline: as §2
Pseudomonas aeruginosa [11] = assay: Antibacterial activity against Pseudomonas aeruginosa 2742 after 24 hrs by two-fold serial dilution method; type: functional; settings: Pseudomonas aeruginosa, 2742, 24 h; outline: as §1
Staphylococcus aureus [12] = assay: Bactericidal activity against quinolone-resistant Staphylococcus aureus CCARM 3505 after 24 hrs by agar plate method; type: functional; settings: CCARM 3505, 24 h
Outline: (§3)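 5 µL from each well without visible growth plated on fresh Mueller-Hinton agar, then 37 °C for a further 24 h. MBC is the lowest concentration giving no visible colonies. Run in triplicate.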

Staphylococcus aureus [13] = assay: Bactericidal activity against quinolone-resistant Staphylococcus aureus CCARM 3519 after 24 hrs by agar plate method; type: functional; settings: CCARM 3519, 24 h; outline: as §3
Staphylococcus aureus [14] = assay: Bactericidal activity against Staphylococcus aureus KCTC 503 after 24 hrs by agar plate method; type: functional; settings: KCTC 503, 24 h; outline: as §3
Escherichia coli [15] = assay: Bactericidal activity against Escherichia coli KCTC 1924 after 24 hrs by agar plate method; type: functional; settings: KCTC 1924, 24 h
Outline: (§4)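 Samples of 5 µL from MIC wells with no visible growth were plated onto fresh Mueller-Hinton agar and incubated a further 24 h at 37 °C. MBC is the lowest concentration giving no visible colony growth on the agar. Assays were run in triplicate.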

Staphylococcus aureus [16] = assay: Bactericidal activity against methicillin-resistant Staphylococcus aureus CCARM 3167 after 24 hrs by agar plate method; type: functional; settings: CCARM 3167, 24 h; outline: as §3
Staphylococcus aureus [17] = assay: Bactericidal activity against methicillin-resistant Staphylococcus aureus CCARM 3506 after 24 hrs by agar plate method; type: functional; settings: CCARM 3506, 24 h; outline: as §3
Staphylococcus aureus [18] = assay: Bactericidal activity against Staphylococcus aureus RN4220 after 24 hrs by agar plate method; type: functional; settings: RN4220, 24 h; outline: as §4

| Structure (SMILES) | MIC (Escherichia coli [1]) [µg/mL] | MIC (Streptococcus mutans) [µg/mL] | MIC (Staphylococcus aureus [2]) [µg/mL] | MIC (Staphylococcus aureus [3]) [µg/mL] | MIC (Escherichia coli [4]) [µg/mL] | MIC (Staphylococcus aureus [5]) [µg/mL] | MIC (Salmonella typhimurium) [µg/mL] | MIC (Staphylococcus aureus [6]) [µg/mL] | MIC (Pseudomonas aeruginosa [7]) [µg/mL] | MIC (Staphylococcus aureus [8]) [µg/mL] | MIC (Staphylococcus aureus [9]) [µg/mL] | MIC (Candida albicans) [µg/mL] | MIC (Staphylococcus aureus [10]) [µg/mL] | MIC (Pseudomonas aeruginosa [11]) [µg/mL] | other results |
| --- | --- | --- | --- | --- | --- | --- | --- | --- | --- | --- | --- | --- | --- | --- | --- |
| O=C(O)CN1C(=O)/C(=C/c2ccc(/C=N/n3c(-c4ccc(Br)cc4)n[nH]c3=S)cc2)SC1=S | > 128 | > 64 | > 64 | > 64 | > 128 | > 64 | > 128 | > 64 | > 128 | > 64 | > 64 | > 64 | > 64 | > 128 |  |
| O=C1NC(=S)S/C1=C\c1ccc(/C=N/n2c(-c3ccc(Cl)cc3)n[nH]c2=S)cc1 | > 128 | > 64 | > 64 | > 64 | > 128 | > 64 | > 128 | > 64 | > 128 | > 64 | > 64 | > 64 | > 64 | > 128 |  |
| Cc1cccc(-c2n[nH]c(=S)n2/N=C/c2ccc(/C=C3\SC(=S)N(CC(=O)O)C3=O)cc2)c1 | 32 (≈ 64.6 µM) | > 64 | > 64 | 64 (≈ 129 µM) | > 128 | > 64 | > 128 | 64 (≈ 129 µM) | > 128 | 64 (≈ 129 µM) | 64 (≈ 129 µM) | > 64 | > 64 | > 128 | MBC (Staphylococcus aureus [12]): > 256 µg/mL; MBC (Staphylococcus aureus [13]): > 256 µg/mL; MBC (Staphylococcus aureus [14]): > 256 µg/mL; MBC (Escherichia coli [15]): > 256 µg/mL; MBC (Staphylococcus aureus [16]): > 256 µg/mL |
| Cc1ccc(-c2n[nH]c(=S)n2/N=C/c2ccc(/C=C3\SC(=S)NC3=O)cc2)cc1 | > 128 | > 64 | > 64 | > 64 | > 128 | > 64 | > 128 | > 64 | > 128 | > 64 | > 64 | > 64 | > 64 | > 128 |  |
| O=C(O)CN1C(=O)/C(=C/c2ccc(/C=N/n3c(-c4cccc(Cl)c4)n[nH]c3=S)cc2)SC1=S | > 128 | > 64 | > 64 | > 64 | > 128 | > 64 | > 128 | > 64 | > 128 | > 64 | > 64 | > 64 | > 64 | > 128 |  |
| O=C1NC(=S)S/C1=C\c1ccc(/C=N/n2c(-c3ccc(Br)cc3)n[nH]c2=S)cc1 | 64 (≈ 127 µM) | > 64 | > 64 | > 64 | > 128 | > 64 | > 128 | > 64 | > 128 | > 64 | > 64 | > 64 | > 64 | > 128 | MBC (Escherichia coli [15]): > 256 µg/mL |
| Cc1ccc(-c2n[nH]c(=S)n2/N=C/c2ccc(/C=C3\SC(=S)N(CC(=O)O)C3=O)cc2)cc1 | > 128 | > 64 | > 64 | 16 (≈ 32.3 µM) | > 128 | > 64 | > 128 | > 64 | > 128 | > 64 | > 64 | > 64 | > 64 | > 128 | MBC (Staphylococcus aureus [13]): > 128 µg/mL |
| Cc1cccc(-c2n[nH]c(=S)n2/N=C/c2ccc(/C=C3\SC(=S)NC3=O)cc2)c1 | 32 (≈ 73.1 µM) | > 64 | 32 (≈ 73.1 µM) | 32 (≈ 73.1 µM) | > 128 | > 64 | > 128 | 32 (≈ 73.1 µM) | > 128 | 32 (≈ 73.1 µM) | 64 (≈ 146 µM) | > 64 | 32 (≈ 73.1 µM) | > 128 | MBC (Staphylococcus aureus [17]): > 256 µg/mL; MBC (Staphylococcus aureus [12]): > 256 µg/mL; MBC (Staphylococcus aureus [18]): > 256 µg/mL; MBC (Staphylococcus aureus [13]): > 256 µg/mL; MBC (Staphylococcus aureus [14]): > 256 µg/mL; MBC (Escherichia coli [15]): 256 µg/mL (≈ 585 µM); MBC (Staphylococcus aureus [16]): > 256 µg/mL |
| O=C(O)CN1C(=O)/C(=C/c2ccc(/C=N/n3c(-c4ccc(Cl)cc4)n[nH]c3=S)cc2)SC1=S | > 128 | > 64 | > 64 | > 64 | > 128 | > 64 | > 128 | > 64 | > 128 | > 64 | > 64 | > 64 | > 64 | > 128 |  |
| O=C(O)CN1C(=O)/C(=C/c2ccc(/C=N/n3c(-c4ccccc4)n[nH]c3=S)cc2)SC1=S | > 128 | > 64 | > 64 | > 64 | > 128 | > 64 | > 128 | > 64 | > 128 | > 64 | > 64 | > 64 | > 64 | > 128 |  |
| O=C1NC(=S)S/C1=C\c1ccc(/C=N/n2c(-c3ccc(F)cc3)n[nH]c2=S)cc1 | > 128 | > 64 | > 64 | > 64 | > 128 | > 64 | > 128 | > 64 | > 128 | > 64 | > 64 | > 64 | > 64 | > 128 |  |
| O=C1NC(=S)S/C1=C\c1ccc(/C=N/n2c(-c3cccc(Cl)c3)n[nH]c2=S)cc1 | > 128 | > 64 | > 64 | > 64 | > 128 | > 64 | > 128 | > 64 | > 128 | > 64 | > 64 | > 64 | > 64 | > 128 |  |
